# Assay outcomes: PubChem, several laboratories
# The list is not random: actives were taken first. Their share in the collection is about 4.8%.
# ALR H2O2 inh: blocks human ALR sulfhydryl oxidase activity; purified ALR, DTT oxidation, H2O2 HRP-luminol luminescence; inhibition, % (test concentration not listed); 3.8% of 290,000 active;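 active means mean replicate inhibition above about 79%, with every replicate also reaching it, limit read from the data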
# Target sequence (P55789 whole entry, looked up): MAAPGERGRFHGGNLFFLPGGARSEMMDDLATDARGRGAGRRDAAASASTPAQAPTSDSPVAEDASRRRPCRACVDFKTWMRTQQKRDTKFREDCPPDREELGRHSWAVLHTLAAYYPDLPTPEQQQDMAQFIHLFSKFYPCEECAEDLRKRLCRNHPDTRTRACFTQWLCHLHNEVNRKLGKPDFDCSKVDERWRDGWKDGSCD
# NALP1 yeast inh: inhibitors of NALP1 inflammasome in yeast | S. cerevisiae NALP1/ASC/caspase-1 growth, X-gal OD620, 72 h | inhibition, % at 10 µM | 0.61% of 280,000 active; in the data active means inhibition mostly above about 24%, no sharp cut-off; inactive means mostly below about 32%
# ATG4B inh: inhibitors of human ATG4B cysteine protease; Q9Y4P1; ATG4B cleavage of LC3-PLA2, NBD-HPC fluorescence, 1 h; inhibition, % at 8.33 µM; 0.51% of 340,000 active; AID 504462; in the data active means inhibition above about 40%
# UCH37 DUB inh: blocks the human deubiquitinase UCH37; 0.33% of 330,000 active; purified proteasome/UCH37, Ub-AMC cleavage fluorescence; Q9Y5K5; inhibition, % (concentration not given with the values);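 active means mean inhibition over replicate wells above about 20%, limit read from the data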;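 further: 0% = compound-free wells with enzyme and 100% = wells lacking proteasome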
# Target sequence (Q9Y5K5 whole entry, looked up): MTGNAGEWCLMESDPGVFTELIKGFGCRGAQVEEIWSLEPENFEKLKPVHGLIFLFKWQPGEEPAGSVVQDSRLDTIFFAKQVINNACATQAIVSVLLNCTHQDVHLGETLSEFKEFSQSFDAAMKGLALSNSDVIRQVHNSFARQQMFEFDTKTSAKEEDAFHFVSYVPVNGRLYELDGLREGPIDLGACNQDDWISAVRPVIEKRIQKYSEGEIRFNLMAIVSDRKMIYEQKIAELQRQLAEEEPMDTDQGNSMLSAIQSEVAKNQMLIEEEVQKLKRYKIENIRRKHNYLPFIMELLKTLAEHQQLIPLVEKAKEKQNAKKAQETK
#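 Material: human UCH37 enzyme supplied as purified proteasome complex / Amount: 0.15 nM proteasome as dispensed / Buffer or medium: pH 7.4 Tris-HCl (50 mM) with ovalbumin, ATP-MgCl2, DTT / Times: preincubation 30 min, reaction 25 min, room temperature / Technique: AMC fluorescence from Ub-AMC cleavage, excitation 355 nm, emission 460 nm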
# Calb FLC: affects C. albicans growth with fluconazole | C. albicans CaCi-2 (fluconazole-resistant clinical isolate) + fluconazole, Alamar Blue growth, 48 h | growth inhibition, % (test concentration not listed) | 0.57% of 300,000 active | AID 1979;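 active means growth inhibition above about 58% in most replicates, limit read from the data, passing the limit was not always enough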;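 further: all wells also contain fluconazole at 8 µg/ml as a sub-toxic cotreatment; 0% = median of DMSO wells and 100% = median of geldanamycin control wells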
# NALP3 yeast inh: blocks the NALP3 inflammasome reconstituted in yeast; Yeast reconstituted NLRP3/ASC/caspase-1, beta-gal luminescence, 24 h; inhibition, % at 10 µM; 0.39% of 330,000 active;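 active means inhibition of 50% or more; inactive means inhibition below 50%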;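 further: plate controls were induced DMSO wells for no effect and uninduced yeast grown without galactose for full effect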
# Starred values were filed as active, the others as inactive; ? = inconclusive; · = not tested or not shown; ! = not active in a repeat.
SMILES,ALR H2O2 inh,NALP1 yeast inh,ATG4B inh,UCH37 DUB inh,Calb FLC,NALP3 yeast inh
Cc1cc(NN=Cc2ccc(Cl)cc2Cl)nc(NCc2ccccc2)n1,·,·,·,-16,·,·
CCOC(=O)COc1ccccc1/C=C\[N+](=O)[O-],23,102*,3,·,4,·
COc1ccc(N2CCN(C(=O)CCNC(=O)c3ccc(C(C)(C)C)cc3)CC2)cc1,86*,-9,-16,3,15,20
C/C(N)=C(/C#N)C(=O)CSc1cc(C)c2cc(C)cc(C)c2n1,96*,8,-2,3,-21,4
O=C(NN=C1SCC(=O)N1CCc1ccccc1)c1cccs1,·,·,·,0,·,·
Fc1cccc2sc(Nc3nnc(-c4ccccc4)o3)nc12,?,-11,5,-84,-1,5
COc1ccc(NC2CCCN(C(=O)CSc3ccccc3)C2)cc1OC (stereo not given),-16,10,1,1,15,20
Oc1ccc(C=NN2CCCCC2)cc1O,·,·,·,5,·,·
C=CCN1C(c2ccccc2)=CS/C1=C(/C#N)c1nnc(N2CCOCC2)n1-c1ccccc1,99*,25,12,11,-6,10
S=c1nc(-c2csc3c2CCCC3)[nH][nH]1,99*,-6,9,-1,-58,29
O=C(c1ccco1)N1CCCC(Nc2ccc3c(c2)OCCO3)C1 (stereo not given),99*,12,-4,1,-5,7
N#C/C(=C\c1ccccc1C(F)(F)F)C(=O)Nc1ccccc1,90*,22,2,2,5,8
O=C(NC1CCCCC1)C(c1ccc2ncccc2c1)N(Cc1ccc2c(c1)OCO2)C(=O)c1ccc2c(c1)OCCO2 (stereo not given),-12,8,-12,4,6,18
COc1cc(C=NNC(=O)C2CCN(CC(O)COCc3ccccc3)CC2)cc(OC)c1OC (stereo not given),·,·,·,1,·,·
CN1CCc2nc(SCC(=O)Nc3ccc(OC(F)(F)F)cc3)c(C#N)c(-c3cccs3)c2C1,99*,23,11,7,-3,-14
O=C(NN=Cc1ccncc1)c1ccc2c(c1)OCO2,·,·,·,3,·,·
NNc1nc2cc3c(cc2s1)OCCO3,99*,5,-5,3,-2,7
CCCC(c1nnnn1Cc1ccco1)N1CCN(c2cc(Cl)ccc2C)CC1 (stereo not given),-11,15,8,0,·,-8
CN(C)C=Nc1c(C#N)nnn1Cc1ccccc1,·,·,·,-1,·,·
CCOc1ccc(S(=O)(=O)NCCC(=O)N2CCN(c3ccc(OC)cc3)CC2)cc1,77*,-4,-10,1,30,23
Cc1cc(C)c2ccc(N)nc2c1O,91*,4,-6,1,107*,4
CC(=O)Nc1ccc(S(=O)(=O)N(CCc2ccccc2)CC(=O)NN=Cc2ccc(C(=O)O)cc2)cc1,·,·,·,5,·,·
O=S(=O)(c1ccc2c(c1)CCN2)N1CCOCC1,78*,·,-2,0,·,0
COc1cc(C2NC(=S)NC(C)=C2C(=O)OC(C)C)ccc1OC(C)C (stereo not given),96*,27,1,2,2,7
O=Nc1c(-c2ccccc2)cc2ccccn12,-4,38*,4,8,39,32
SMILES,ALR H2O2 inh,NALP1 yeast inh,ATG4B inh,UCH37 DUB inh,Calb FLC,NALP3 yeast inh
COc1ccc(/C(O)=C2/C(=O)C(=O)N(CCCN(C)C)C2c2ccccc2)cc1Cl (stereo not given),·,13,·,·,·,·
CSc1ccc(/C=C2\C(=N)N3N=C(CC(=O)N4CCCCC4)SC3=NC2=O)cc1,96*,4,15,·,-3,20
OCc1ccnc2c(O)cccc12,-20,23,0,1,107*,-23
O=C(CN1CCCCCC1)NN=Cc1cccs1,·,·,·,1,·,·
Cc1ccccc1C(=O)Nc1cccc(C(=O)NN=Cc2ccccn2)c1,·,·,·,-1,·,·
O=C(CSc1nnc2ccccn12)c1ccc(Cl)cc1,85*,0,6,5,29,10
CC(Sc1nnc(N)s1)C(=O)c1c(N)n(C)c(=O)n(C)c1=O (stereo not given),·,·,-4,4,·,8
O=C(COC(=O)CSc1ccc([N+](=O)[O-])cc1)NCC1CCCO1 (stereo not given),99*,19,-8,6,9,26
CCc1ccc(C(=O)NNc2ccc(Cl)cc2)cc1,-12,10,5,4,0,41
CCN(CC)c1ccc(CNc2nc3ccccc3n2CC)cc1,99*,·,6,4,7,13
Cc1oc(-c2ccccc2)nc1CS(=O)CC(=O)N1CCc2ccccc2C1 (stereo not given),99*,-18,0,6,4,25
Cc1ccc(C)c(S(=O)(=O)N(C)Cc2cccs2)c1,-7,·,-5,0,·,25
Cc1ccccc1NNC(=O)C(=O)NNc1ccccc1C,98*,0,3,5,-15,18
Cc1ccc(-n2nnnc2-c2ccccc2)cc1,-9,7,-2,5,22,-31
CC1CCCC(C)N1N=C/C=C/c1ccccc1[N+](=O)[O-] (stereo not given),·,·,·,3,·,·
CC(CC(=O)Nc1ccc(Cl)cc1Cl)=NNC(N)=S,·,·,·,1,·,·
CCCCCCCCCCCC(=O)NC(C(=O)O)C(O)c1ccccc1 (stereo not given),14,27*,14,7,16,0
C=CCn1c(SCC(=O)N2c3ccccc3Sc3ccccc32)nnc1-c1ccco1,·,·,-2,1,-3,4
O=C(Cc1c[nH]c2ccccc12)N/N=C/c1ccc(F)cc1,-3,4,-9,·,?,9
CCN(CCNC(=O)CCCn1nc(C)n2c(cc3sccc32)c1=O)c1ccccc1,98*,-17,3,3,-4,0
C=CCC(CC(O)COCCC)C(=O)NNC(=S)Nc1ccccc1 (stereo not given),98*,-5,-6,1,-6,19
O=C(N/N=C/c1ccc(OC(=O)c2ccccc2)c([N+](=O)[O-])c1)c1ccc(O)cc1,94*,21,6,·,17,-17
CCOc1ccccc1C=NNc1ccnc(=O)[nH]1,·,·,·,6,·,·
O=C(CCc1ccccn1)N1CCCC(Nc2ccc(F)cc2)C1 (stereo not given),99*,-2,-2,4,7,7
C(=NNc1ccccn1)c1ccc(N2CCOCC2)cc1,·,·,·,-3,·,·
Cc1cc(NC(=O)C2CCCN(S(=O)(=O)c3cnc[nH]3)C2)ccc1Br (stereo not given),93*,2,-5,10,-8,9
O=C1/C(=C/c2cccnc2)CCc2c1[nH]c1ccccc21,-11,-6,-4,3,76*,28
CN(CCNC(=O)c1cccc(N2CCCC2=O)c1)Cc1ccccc1,-3,-26,-8,2,-1,6
COc1ccc(-c2nc(CN3CCC(C(=O)N4CCOCC4)CC3)c(C)o2)cc1OC,-1,9,7,4,-2,11
